Data published in ChEMBL document CHEMBL1127022, “Transformation of monoamine oxidase-B primary amine substrates into time-dependent inhibitors. Tertiary amine homologues of primary amine substrates” (J Med Chem, 1993).

Experiments:
[1] = target: T1, Amine oxidase [flavin-containing] B (Bos taurus, UniProt P56560); experiment: Catalysis activity was calculated for Monoamine oxidase-B from Bovine liver; conditions: cattle
T1 sequence (P56560 whole entry): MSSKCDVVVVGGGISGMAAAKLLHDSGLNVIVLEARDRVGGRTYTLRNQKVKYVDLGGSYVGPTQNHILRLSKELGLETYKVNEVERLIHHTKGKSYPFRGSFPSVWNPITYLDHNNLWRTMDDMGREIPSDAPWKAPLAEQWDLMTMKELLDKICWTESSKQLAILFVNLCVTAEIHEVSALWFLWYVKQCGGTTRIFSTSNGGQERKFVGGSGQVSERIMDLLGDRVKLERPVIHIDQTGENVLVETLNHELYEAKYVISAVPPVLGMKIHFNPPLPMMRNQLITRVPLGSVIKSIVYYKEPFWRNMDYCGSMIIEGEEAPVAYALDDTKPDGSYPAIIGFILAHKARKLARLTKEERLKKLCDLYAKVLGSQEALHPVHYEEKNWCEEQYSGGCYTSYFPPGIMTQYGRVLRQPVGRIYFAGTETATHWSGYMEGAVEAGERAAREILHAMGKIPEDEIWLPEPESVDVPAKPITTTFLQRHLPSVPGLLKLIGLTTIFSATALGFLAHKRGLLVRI
Outline: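 Purified bovine liver MAO-B, with the test amine as substrate. Km and kcat were obtained by following the rate of hydrogen peroxide formation.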

[2] = target: T1, Amine oxidase [flavin-containing] B; experiment: Inactivation kinetic constant Monoamine oxidase-B from Bovine liver; conditions: cattle
Outline: (§1)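 Bovine liver MAO-B was added to inhibitor at various concentrations in 100 mM potassium phosphate, pH 7.40, with 2.0 mM β-mercaptoethanol or glutathione, at 25 °C. Aliquots taken over time were assayed with 0.5 mM cinnamylamine in 100 mM Tris, pH 9.0, and corrected against a no-inhibitor control. Ki and kinact came from Kitz–Wilson analysis.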

[3] = target: T1, Amine oxidase [flavin-containing] B; experiment: Inhibition of Monoamine oxidase-B from Bovine liver; outline: as §1

`CN(C)CCCc1ccccc1` was tested, and the k cat [1] was 0.21 s⁻¹, the kinact [2] was 0.00717 s⁻¹ and the Ki [3] was 0.38 mM.
For `CN(C)CCCCc1ccccc1`, the kinact [2] was 4.83e-05 s⁻¹ and the Ki [3] was 10 mM.
In the case of `CN(C)CCc1ccccc1`, the k cat [1] is reported as 1.4 s⁻¹, the kinact [2] is reported as 0.128 s⁻¹ and the Ki [3] is reported as 7.1 mM.
`CN(C)CCC(=O)c1ccccc1` gave a kinact [2] of 0.0288 s⁻¹ and a Ki [3] of 0.35 mM.
With `CCCCCN(C)C` the kinact [2] was 0.000267 s⁻¹ and the Ki [3] was 2.1 mM.
`CCCNCCc1ccccc1` was tested, and the kinact [2] was 0.0767 s⁻¹ and the Ki [3] was 4 mM.
